Values after ≈ are worked out from the molar mass of the structure shown.
Key:
[1] = tested on: Mycobacterium tuberculosis; assay: Antitubercular activity against Mycobacterium tuberculosis H37Rv assessed as parasite growth inhibition after 7 days by resazurin microtitre assay; assay type: functional; conditions: 168 h
Procedure, shortened: (§1)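 Mtb H37Rv was tested by resazurin microtitre assay (REMA) with twofold serial dilutions of compound. MIC was read visually as the lowest concentration preventing the dye's blue-to-pink colour change, since pink indicates growth.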

[2] = Selectivity index, ratio of CC50 for African green monkey Vero C1008 cells to MIC for Mycobacterium tuberculosis H37Rv; assay type: functional
Procedure, shortened: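 Selectivity index is CC50 from the MTT assay on Vero C1008 cells over MIC against Mtb H37Rv from the twofold-dilution REMA plate method, where MIC was read visually by the blue-to-pink resazurin change.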

[3] = Cytotoxicity against African green monkey Vero C1008 cells after 72 hrs by MTT assay; assay type: cell-based; conditions: chlorocebus sabaeus
Procedure, shortened: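 Vero C1008 cells were tested in microtitre plates with an MTT viability read-out, and CC50 values were determined.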

[4] = tested on: Mycobacterium tuberculosis; assay: Antitubercular activity against Mycobacterium tuberculosis H37Rv assessed as parasite growth inhibition; assay type: functional; procedure, shortened: as §1

Row | Structure (SMILES) | MIC [1] | Selectivity Index [2] | CC50 at 72 h [3] | MIC [4]
1 | CCN(CC)CC(O)CN(Cc1ccc(Cl)cc1)Cc1cc2ccccc2nc1OC (centres undefined) | 10.1 µM (≈ 4.44 µg/mL) | 80.41 | 808 µM | 
2 | CCN(CC)CC(O)CN(Cc1ccc(C)cc1)Cc1cc2ccccc2nc1OC (centres undefined) | 19.3 µM (≈ 8.14 µg/mL) | 52.21 | 1010 µM | 
3 | CCN(CC)CC(O)CN(Cc1ccc(OC)cc1)Cc1cc2ccccc2nc1OC (centres undefined) | 79.1 µM (≈ 34.6 µg/mL) | 9.19 | 727 µM | 
4 | NNC(=O)c1ccncc1 [ISONIAZID] | 15.3 µM (≈ 2.1 µg/mL) | 96 |  | 
5 | COc1nc2ccccc2cc1CN(Cc1ccc(Cl)cc1)CC(O)CN1CCCC1 (centres undefined) | 5.59 µM (≈ 2.46 µg/mL) | 160.57 | 898 µM | 
6 | COc1nc2ccc(Br)cc2cc1[C@@H](c1ccccc1)[C@@](O)(CCN(C)C)c1cccc2ccccc12 [BEDAQUILINE] |  |  |  | 0.108 µM (≈ 0.06 µg/mL)
7 | COc1ccc(CN(Cc2cc3ccccc3nc2OC)CC(O)CN2CCCC2)cc1 (centres undefined) | 18.6 µM (≈ 8.12 µg/mL) | 35.59 | 664 µM | 
8 | COc1nc2ccccc2cc1CN(Cc1ccccc1)CC(O)CN1CCOCC1 (centres undefined) | 97.1 µM (≈ 40.9 µg/mL) | 5.69 | 553 µM | 
9 | COc1nc2ccccc2cc1CN(Cc1ccc(C)cc1)CC(O)CN1CCOCC1 (centres undefined) | 21.9 µM (≈ 9.53 µg/mL) | 40.4 | 884 µM | 
10 | COc1ccc(CN(Cc2cc3ccccc3nc2OC)CC(O)CN2CCOCC2)cc1 (centres undefined) | 158 µM (≈ 71.5 µg/mL) | 5.86 | 928 µM | 
11 | COc1nc2ccccc2cc1CN(Cc1ccccc1)CC(O)CN1CCCC1 (centres undefined) | 5.18 µM (≈ 2.1 µg/mL) | 152.86 | 792 µM | 
12 | CCN(CC)CC(O)CN(Cc1ccccc1)Cc1cc2ccccc2nc1OC (centres undefined) | 40.6 µM (≈ 16.6 µg/mL) | 15.1 | 613 µM | 
13 | COc1nc2ccccc2cc1CN(Cc1ccc(C)cc1)CC(O)CN1CCCC1 (centres undefined) | 9.68 µM (≈ 4.06 µg/mL) | 115.02 | 1110 µM | 
14 | COc1nc2ccccc2cc1CN(Cc1ccc(Cl)cc1)CC(O)CN1CCOCC1 (centres undefined) | 20.2 µM (≈ 9.21 µg/mL) | 52.44 | 1060 µM | 
